The values below come from ChEMBL document CHEMBL3596186, “Synthesis and biological evaluation of diarylthiazole derivatives as antimitotic and antivascular agents with potent antitumor activity” (Bioorg Med Chem, 2015).

The structures appear in SMILES notation. Active and inactive are the calls of the source. The rule behind the calls is not given here.

Test [1] concerns HCT-116. In words: Induction of apoptosis in human HCT116 cells assessed as viable cells at 0.5 uM after 48 hrs by annexin V/propidium iodide staining-based flow cytometry (reference value: 92%). To be noted: HCT-116, 48 h, read-out: Activity. It counts as functional.
Test [2] has as its system A549. In words: Antiproliferative activity against human A549 cells after 48 hrs by MTT assay. Conditions: A549, 48 h. Format: functional, cell-based. In outline: (§1)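 HCT116, HepG2, SMMC-7721, SK-OV-3 and A2780s grown in DMEM; A549 and MCF-7 in RPMI-1640; all with 10% FBS and penicillin/streptomycin at 37 °C, 5% CO2. Log-phase cells at 40,000-50,000 cells/mL treated with graded concentrations for 48 h. MTT 3 h, DMSO solubilization, A570. IC50 from percent growth versus untreated control; mean ± SEM of ≥3 independent dose-response experiments.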

The subject of test [3] is HCT-116. The experiment in a line: Induction of apoptosis in human HCT116 cells assessed as necrotic cells at 0.2 uM after 24 hrs by annexin V/propidium iodide staining-based flow cytometry (reference value: 3.49%). It counts as functional.
The subject of test [4] is HCT-116. In words: Induction of apoptosis in human HCT116 cells assessed as early apoptotic cells at 0.5 uM after 24 hrs by annexin V/propidium iodide staining-based flow cytometry (reference value: 2.83%). Format: functional. In outline:
(§2)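 HCT116 cells treated with compound or DMSO for 24 or 48 h, trypsinized, washed twice in PBS and dual-stained with annexin-V and PI. Analysed by flow cytometry: early apoptotic cells scored as annexin-V+/PI−, late apoptotic cells as annexin-V+/PI+.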

The subject of test [5] is HCT-116. The experiment in a line: Induction of apoptosis in human HCT116 cells assessed as viable cells at 1 uM after 48 hrs by annexin V/propidium iodide staining-based flow cytometry (reference value: 92%). Format: functional. To be noted: HCT-116, 48 h, read-out: Activity.
The subject of another test is MCF7. The experiment in a line: Antiproliferative activity against human MCF7 cells after 48 hrs by MTT assay. It counts as functional, cell-based. To be noted: MCF7, 48 h. In a few lines:
as §1

In test [6] the test system is HepG2. The experiment in a line: Cell cycle arrest in human HepG2 cells assessed as accumulation at S phase at 0.5 uM after 24 hrs by flow cytometry (reference value: 23.97%). It counts as functional. On the technique in general: Flow cytometry measures light scatter and fluorescence of single cells or particles in a stream.
For test [7], the system named is A549. In words: Antiproliferative activity against human taxol-resistant A549 cells after 48 hrs by MTT assay. Format: functional, cell-based. Conditions: A549, 48 h. In a few lines:
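MCF-7/ADR (doxorubicin-resistant) and A549/T (taxol-resistant) cells in RPMI-1640 with 10% FBS and penicillin/streptomycin. Log-phase cells at 40,000-50,000 cells/mL exposed to graded concentrations for 48 h. MTT 3 h, DMSO solubilization, absorbance 570 nm. IC50 from percent growth versus untreated control; mean ± SEM of ≥3 independent experiments.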

In the next test the target is Tubulin (Homo sapiens) (UniProt P68371+Q9H4B7+P0DPH7+P68366+Q13509+Q71U36+P04350+Q3ZCM7+P07437+P68363+Q9BQE3+Q6PEY2+Q13885+Q9BVA1+Q9BUF5). The experiment in a line: Binding affinity to tubulin in human HepG2 cells at 5 uM after 4 hrs by EBI competition assay. Format: cell-based. In outline: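 HepG2 cells seeded at 500,000 cells/well, allowed to adhere, then treated with compound for 4 h. EBI added at 100 µM for 1.5 h. Cell extracts (about 20 µg protein) run on 10% SDS-PAGE, blotted to PVDF, probed with anti-β-tubulin, detected by ECL with GAPDH as loading control. Read-out is loss of the faster-migrating β-tubulin–EBI adduct band.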

Test [8] concerns HCT-116. The experiment in a line: Induction of apoptosis in human HCT116 cells assessed as early apoptotic cells at 0.5 uM after 48 hrs by annexin V/propidium iodide staining-based flow cytometry (reference value: 2.83%). Format: functional. In outline:
as §2

For test [9], the system named is HepG2. In words: Induction of apoptosis in human HepG2 cells assessed as necrotic cells at 1 uM after 24 hrs by annexin V/propidium iodide staining-based flow cytometry (reference value: 1.59%). Format: functional.
Test [10] relates to HCT-116. In words: Induction of apoptosis in human HCT116 cells assessed as early apoptotic cells at 0.2 uM after 24 hrs by annexin V/propidium iodide staining-based flow cytometry (reference value: 2.83%). It counts as functional. In outline:
as §2

The subject of test [11] is HCT-116. The experiment in a line: Induction of apoptosis in human HCT116 cells assessed as late apoptotic cells at 0.2 uM after 48 hrs by annexin V/propidium iodide staining-based flow cytometry (reference value: 1.71%). It counts as functional. In a few lines:
as §2

Test [12] concerns HCT-116. In words: Induction of apoptosis in human HCT116 cells assessed as necrotic cells at 0.2 uM after 48 hrs by annexin V/propidium iodide staining-based flow cytometry (reference value: 3.49%). Format: functional.
In test [13] the test system is HepG2. The experiment in a line: Induction of apoptosis in human HepG2 cells assessed as necrotic cells at 0.2 uM after 24 hrs by annexin V/propidium iodide staining-based flow cytometry (reference value: 1.59%). Format: functional.
Test [14] concerns HepG2. In words: Cell cycle arrest in human HepG2 cells assessed as accumulation at S phase at 0.2 uM after 24 hrs by flow cytometry (reference value: 23.97%). It counts as functional.
Test [15] deals with HepG2. In words: Cell cycle arrest in human HepG2 cells assessed as accumulation at G1 phase at 1 uM after 24 hrs by flow cytometry (reference value: 62.74%). Format: functional.
A further test concerns NCI-H1975. The experiment in a line: Antiproliferative activity against human gefitinib-resistant NCI-H1975 cells after 48 hrs by MTT assay. Format: functional, cell-based. To be noted: NCI-H1975, 48 h. For orientation: Tetrazolium dyes change colour on reduction, which living cells bring about.
Test [16] is described as follows: Inhibition of pig microtubule polymerization after 30 mins by turbidimetric assay. The arrangement: species or system Sus scrofa. In a few lines: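 Porcine-brain MAP-rich tubulin at 3 mg/mL preincubated 30 min at 4 °C in 0.1 M PIPES pH 6.9, 2 mM MgCl2, 0.5 mM EGTA. Compounds added 2 min before the run, then 1 mM GTP. Turbidity followed kinetically at 340 nm at 37 °C; assembly IC50 derived by Hamel's method.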

For a further test, the system named is SK-OV-3. The experiment in a line: Antiproliferative activity against human SKOV3 cells after 48 hrs by MTT assay. It counts as functional, cell-based. To be noted: SK-OV-3, 48 h. In outline: as §1
Test [17] concerns HepG2. In words: Cell cycle arrest in human HepG2 cells assessed as accumulation at G1 phase at 0.5 uM after 24 hrs by flow cytometry (reference value: 62.74%). It counts as functional.

Broadly, the IC50 is the point on the concentration scale where inhibition reaches its midpoint. Read a high IC50 as lower potency. In the case of `CCOc1ccc(-c2nc(N)sc2-c2cc(OC)c(OC)c(OC)c2)cc1`, the viability at 0.5 µM in the test on HCT-116 [1] was 29.1%. Also, the concentration for half-maximal inhibition (IC50) in the test on A549 [2] is 84 nM; in the test on MCF7 it was 100 nM; with A549 [7], 43 nM; with NCI-H1975 it was 217 nM; in [16] it was 2740 nM; with SK-OV-3 it was 14.2 nM. Besides, the Activity is reported as 3.69% with HCT-116 [3]; 11.2% in the test with HCT-116 [4]; 7.29% with HepG2 [6]; 40.3% in the test with HCT-116 [8]; 0.79% with HepG2 [9]; 7.8% with HCT-116 [10]. Further, the Activity with HCT-116 [11] stood at 23.4%; in the test on HCT-116 [12], 5.36%; in the test with HepG2 [13], 0.95%; in the test on HepG2 [14], 29.88%; in the test with HepG2 [15] it was 8.69%; in the test with HepG2 [17] it was 30.08%. The viability at 1 µM in the test on HCT-116 [5] turned out to be 20.2%. The outcome on Tubulin (Homo sapiens) was inactive.
